EBI2 antag: blocks human EBI2 receptor beta-arrestin signaling. EBI2 beta-arrestin recruitment, luminescence, 7a,25-OHC stimulated. inhibition, % at 5 µM. hit rate 0.81% among 360,000. AID 651636; in the data active = inhibition above about 38%;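 note: enzyme fragment complementation signal reports receptor beta-arrestin coupling in cells; 0% = agonist plus DMSO wells and 100% = wells without agonist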
Target sequence (P32249 whole entry, looked up, the tested form may be a part): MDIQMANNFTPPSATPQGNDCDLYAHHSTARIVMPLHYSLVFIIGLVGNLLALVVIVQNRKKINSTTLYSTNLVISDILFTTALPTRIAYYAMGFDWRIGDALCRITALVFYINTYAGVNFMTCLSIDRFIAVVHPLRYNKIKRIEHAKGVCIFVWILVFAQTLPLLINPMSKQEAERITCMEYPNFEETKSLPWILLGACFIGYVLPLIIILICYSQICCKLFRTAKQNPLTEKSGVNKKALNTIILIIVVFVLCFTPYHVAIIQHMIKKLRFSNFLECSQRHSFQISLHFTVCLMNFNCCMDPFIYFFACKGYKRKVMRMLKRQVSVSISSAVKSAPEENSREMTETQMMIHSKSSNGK
APJ agonist: APJ receptor agonism; CHO-K1 APJ PathHunter beta-arrestin, luminescence; 0% DMSO wells, 100% apelin; activation, % at 20 µM; hit rate 0.11% among 330,000; AID 2520;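 active = activation more than six SD over the plate average, tested at 20 µM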;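 note: 0% = DMSO alone and 100% = apelin-13 at 10 nM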
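system = engineered CHO-K1 APJ arrestin reporter cells | input = 1000 cells per well | timing = overnight seeding, 90 min compound at 25 °C, 1 h detection | measured by = enzyme-fragment complementation luminescence | read-out = beta-arrestin recruitment to APJ as agonist activity, luminescent signal | control set = negative DMSO alone, positive Apelin-13 at 10 nM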
CXCR6 block: blocks human CXCR6 beta-arrestin recruitment | O00574 | CHO-K1 PathHunter CXCR6 beta-arrestin, luminescence | inhibition, % at 20 µM | hit rate 0.36% among 360,000 | AID 602244; in the data active = inhibition above about 34%, passing the limit was not always enough;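 note: antagonist mode with CXCL16 agonist at 10 nM final; 0% = 10 nM CXCL16 with DMSO and 100% = unstimulated wells without agonist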
CCR6 antagonist: blocks CCL20-driven beta-arrestin recruitment at human CCR6; CHO-K1 CCR6 PathHunter beta-arrestin, luminescence, CCL20-stimulated; inhibition, % at 20 µM; hit rate 0.49% among 340,000; AID 493098;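 active = compounds whose inhibition of the agonist-driven luminescence signal at 20 µM reaches about 50%, limit read from the data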;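 note: cells stimulated with CCL20 at 14 nM final; plate controls were DMSO with CCL20 for no effect and DMSO without agonist for full effect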
Target sequence (P51684 whole entry, looked up): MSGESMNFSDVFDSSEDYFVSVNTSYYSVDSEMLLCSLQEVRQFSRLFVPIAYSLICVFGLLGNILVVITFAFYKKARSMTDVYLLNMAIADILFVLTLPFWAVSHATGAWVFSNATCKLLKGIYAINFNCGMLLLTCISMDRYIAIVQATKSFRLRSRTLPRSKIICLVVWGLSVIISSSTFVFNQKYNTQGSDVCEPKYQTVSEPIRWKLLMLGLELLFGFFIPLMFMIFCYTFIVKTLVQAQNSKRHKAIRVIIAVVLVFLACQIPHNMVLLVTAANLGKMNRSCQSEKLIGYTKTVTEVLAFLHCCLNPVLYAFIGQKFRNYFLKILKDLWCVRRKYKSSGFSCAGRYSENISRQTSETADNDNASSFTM
APJ antagonist: antagonists of human APJ apelin receptor; P35414; CHO-K1 APJ beta-arrestin complementation, luminescence; inhibition, % at 20 µM; hit rate 0.32% among 330,000;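 active = inhibition above about 40% at 20 µM, limit read from the data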;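 note: cells challenged with 10 nM apelin-13 agonist together with compound; plate controls were apelin-13 plus DMSO wells for no effect and DMSO wells lacking apelin-13 for full effect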
EBI2 antag conf: EBI2 (human) antagonism, single concentration confirmation. EBI2 beta-arrestin luminescence, 7a,25-OHC antagonism. hit rate 29% among 2,400. AID 651997. shares compounds with EBI2 antag. inhibition, % at 5 µM;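 active = inhibition of at least 50%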
EBI2 agonist: activates EBI2, counter-screen for EBI2 antagonists; shares compounds with EBI2 antag; EBI2-expressing cells, agonist mode, luminescence, 60 min; 0% vehicle, 100% 7α,25-dihydroxycholesterol control; activation, % at 5 µM; 2,400 tested, under 10 active;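 active = activation of at least 50%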
bGal counter: inhibits E. coli beta-galactosidase, counter-screen for EBI2 antagonists. shares compounds with EBI2 antag. purified beta-galactosidase, luminescent Galacton Star, 15 min. inhibition, % at 5 µM. hit rate 1% among 2,400. AID 652176;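 active = replicate-average signal at least 3 plate SD below neutral wells, shown as high inhibition, flagging enzyme-inhibiting false positives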;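 note: 0% = DMSO wells with enzyme and 100% = wells lacking enzyme; higher means stronger loss of beta-gal luminescence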
An asterisk follows results filed as active; nt = no result shown. Rows were chosen to be rich in hits. Some 1.5% of all compounds tested hit in one or more screens of this group.

SMILES | EBI2 antag | APJ agonist | CXCR6 block | CCR6 antagonist | APJ antagonist | EBI2 antag conf | EBI2 agonist | bGal counter
O=C(CSc1ccc([N+](=O)[O-])cc1)Nc1ccccc1N1CCOCC1 | 12 | 0 | 1 | 12 | 4 | nt | nt | nt
CC(C)N1C(=O)S/C(=C\c2ccc(-c3ccc(Cl)c(C(=O)O)c3)o2)C1=O | -10 | -3 | -4 | -3 | 16 | nt | nt | nt
O=C(c1ccc(Cl)c(Cl)c1)c1cc(-c2ccccn2)c(N2CCOCC2)s1 | 65* | 0 | -1 | 17 | -4 | 31 | 2 | 3
CCN(CC(=O)Nc1cccc(OC)c1)C(=O)c1cnc(Cl)c(Cl)c1 | -11 | -2 | 2 | -4 | -8 | nt | nt | nt
COC(=O)c1ccc2[nH]c3c(c2c1)CC(C)CC3 (centres undefined) | 50* | 2 | -9 | -15 | 14 | 44 | -1 | -12
O=C(NCCc1ccc2c(c1)OCCO2)c1ccccn1 | -1 | 2 | 10 | 7 | -8 | nt | nt | nt
Cc1cc(-c2nnc(CCC(=O)NCc3ccc(OC(F)(F)F)cc3)o2)no1 | -1 | 0 | 1 | 6 | 6 | nt | nt | nt
CC(C)NC(=O)C1CCN(C(=O)c2ccc(-c3ccccc3)cc2)CC1 | 44* | -5 | -3 | 18 | 6 | 42 | -2 | -20
COc1ccc(OC(=O)COc2ccc(Cl)cc2)cc1 | -1 | -1 | -4 | 13 | 0 | nt | nt | nt
Cc1cccc(NC(=O)Nc2ccccc2[N+](=O)[O-])n1 | -7 | -5 | 1 | 17 | 19 | nt | nt | nt
CC(C)N(C(=O)COC(=O)c1ccccc1C(=O)c1ccc(Cl)c([N+](=O)[O-])c1)C(C)C | 46* | -2 | 20 | 27 | 6 | 38 | 0 | 8
COP(=O)(OC)OC(C(=O)c1ccccc1)c1ccccc1 (centres undefined) | 0 | nt | nt | nt | nt | nt | nt | nt
Cc1nc(NC(=O)CSc2nnc(-c3ccccc3)c(-c3ccccc3)n2)c(Cl)cc1Cl | 42* | -2 | 6 | 13 | 5 | 25 | 1 | 3
CCOC(=O)CCCNC(=O)CN1CCC(c2nc3ccccc3s2)CC1 | -16 | -3 | 8 | 7 | 20 | nt | nt | nt
CCCCCCCN1C(Nc2ccccc2)=NC[C@@H]1CC(C)C | -6 | 2 | 3 | 8 | 8 | nt | nt | nt
CCOC(=S)SCC(=O)Nc1nc(-c2ccccc2)cs1 | -10 | 0 | 8 | 8 | 7 | nt | nt | nt
O=C(NCc1ccccc1)c1ccc(CN2CCC(Cc3ccccc3)CC2)cc1 | 50* | -4 | 5 | 8 | 1 | 19 | 0 | 0
COc1ccc(-n2c(SCC(=O)NNC(=O)c3ccc(C)cc3)nnc2-c2ccncc2)cc1 | 55* | -2 | -9 | -1 | 5 | 30 | 2 | 3
CSC1=C(C#N)C(c2ccccc2)C(C(C)=O)=C(C)N1 (centres undefined) | 11 | -3 | -12 | 7 | -4 | nt | nt | nt
COc1ccc(OCC(O)CNC(=O)c2ccc(OC)cc2)cc1 (centres undefined) | 21 | -1 | 4 | 12 | 9 | nt | nt | nt
COc1ccc(/C=N/NC(=O)CN(C)S(=O)(=O)c2ccc(NC(C)=O)cc2)cc1 | -6 | -1 | 0 | 5 | -10 | nt | nt | nt
Cc1c(C(=O)N2CCN(c3ncccn3)CC2)oc2ccc(Cl)cc12 | 56* | -3 | -7 | 8 | -2 | 47 | 0 | 1
COc1ccc(OC)c(S(=O)(=O)N2CCN(CC(O)COc3ccccc3)CC2)c1 (centres undefined) | 46* | -3 | -3 | 11 | 16 | 8 | 1 | 10
Cc1cccc(OCC(=O)N2CCC3(CC2)CC(=O)c2ccccc2O3)c1 | 31 | -1 | -2 | 7 | 10 | nt | nt | nt
COc1ccc(C)cc1N=Nc1ccc(O)c2ncccc12 | 9 | nt | 32 | 50 | nt | nt | nt | nt
SMILES | EBI2 antag | APJ agonist | CXCR6 block | CCR6 antagonist | APJ antagonist | EBI2 antag conf | EBI2 agonist | bGal counter
COc1ccc(-c2cc(C(=O)N3CCN(C(c4ccccc4)c4ccccc4)CC3)no2)cc1 | 91* | -5 | 0 | 13 | 0 | 76* | 0 | 9
CN(c1ccccc1)S(=O)(=O)c1cccc(NC(=O)c2ccc(Cl)c([N+](=O)[O-])c2)c1 | 46* | 7 | -3 | 6 | 7 | 65* | 1 | 5
COc1cccc(-c2cc(C(=O)N3CCN(S(=O)(=O)c4ccc(Br)cc4)CC3)[nH]n2)c1 | 57* | 5 | -4 | 14 | -11 | 38 | 1 | 11
COc1ccccc1N=Cc1nc(-c2ccccc2)oc1OC(C)=O | -1 | -3 | 4 | 5 | 0 | nt | nt | nt
Cc1cccc(C(=O)Nc2ccc(C(=O)N/N=C/c3ccco3)cc2)c1 | -1 | -5 | 2 | -1 | -1 | nt | nt | nt
O=C(CSc1nnc(SCc2ccc(Cl)cc2)s1)N/N=C/c1ccc(Cl)cc1Cl | 52* | -3 | -10 | -7 | -12 | 10 | 1 | 3
Cc1ccc(OCC(=O)N2CCN(C(=O)c3cccc(F)c3)CC2)cc1 | 84* | -2 | 2 | 2 | 9 | 49 | 2 | 5
Cc1cc2nc(-c3ccc(SCc4ccc(C#N)cc4)nc3)[nH]c2cc1C | 56* | 9 | -6 | -6 | -7 | 40 | 0 | -9
O=C(c1ccc2ccccc2c1)N1CCN(c2ccccn2)CC1 | 56* | -2 | 9 | 3 | 0 | 42 | 1 | 9
Nc1c(C(=O)c2ccccc2)sc(Nc2ccccc2)c1S(=O)(=O)c1ccccc1 | 46* | -3 | 20 | 32 | -12 | 50* | 4 | 3
CCc1ccc(OCC(=O)Nc2ccc(S(=O)(=O)Nc3ccccn3)cc2)cc1 | 61* | -2 | -7 | 10 | 10 | 29 | -1 | 11
Cc1ccc(OCC(O)CNS(=O)(=O)c2ccccc2C(=O)N2CCCCC2)cc1 (centres undefined) | 46* | -6 | -8 | 6 | 0 | 7 | -1 | -13
FC(F)(F)c1cccc(NC(=S)Nc2ccc(Cl)cc2Cl)c1 | -4 | 0 | -10 | 5 | -7 | nt | nt | nt
COc1ccc(C(=O)/C=C/c2ccc(C)cc2)c(OC(=O)c2ccc([N+](=O)[O-])cc2)c1 | 82* | 0 | -6 | 14 | 13 | 28 | -1 | -13
Cc1ccc(Cn2c(SC(C)C(N)=O)nc3ccccc3c2=O)cc1 (centres undefined) | 6 | -2 | 1 | 3 | 5 | nt | nt | nt
CNC(=O)c1cc(NC(=O)CCn2nc(-c3ccccc3)c3ccccc3c2=O)ccc1OC | -12 | -3 | 2 | 8 | 19 | nt | nt | nt
C/C(=N\Nc1ccc(Cl)c(C(=O)O)c1)c1ccc[nH]1 | 8 | 3 | -13 | -1 | -39 | nt | nt | nt
O=C(CN1CCN(S(=O)(=O)c2ccc(Br)cc2)CC1)Nc1ccc(F)cc1 | 3 | -4 | 3 | 0 | -24 | nt | nt | nt
O=C(NCC1CCCCC1)C12CN(Cc3ccccc3)CC1C(c1cccc([N+](=O)[O-])c1)=NO2 (centres undefined) | 8 | -5 | 11 | 22 | -37 | nt | nt | nt
